Source: ChEMBL document CHEMBL2169816, “Noncyclam tetraamines inhibit CXC chemokine receptor type 4 and target glioma-initiating cells” (J Med Chem, 2012)
Calls of active or inactive are those of the source. The rule behind the calls is not given here.

Tests used:
[1] = target: T1, C-X-C chemokine receptor type 4 (Homo sapiens, UniProt P61073); conditions: GBM2, 1 uM
[2] = target: T1, C-X-C chemokine receptor type 4; conditions: GBM2, 1 uM; remark: listed apart in the source
CD44null [3] = test: Effect on human GBM2 cell differentiation assessed as increase in CD44null cells after 7 days by flow cytometric analysis; type: functional, cell-based
In short: (§1)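 Patient-derived GBM neurospheres were treated with 1 μM inhibitor for 7 days, then dissociated and blocked 15 min with 10 μg/mL human IgG. Staining was FITC anti-CD44 or IgG2b isotype, 20 min on ice in the dark, then PBS wash and propidium iodide to exclude dying cells. Flow cytometry gave CD44 null fraction and CD44 low/CD44 null ratio.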

[4] = target: T1, C-X-C chemokine receptor type 4; conditions: GBM2, 0.1 uM
[5] = Cytotoxicity against human GBM1 assessed as cell viability after 7 days by trypan blue staining method in presence of CXCL12 relative to control; conditions: GBM1 cells, read-out: Activity
In short: (§2)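 Dissociated neurospheres (acutase, 3 min) were counted and equal numbers seeded in triplicate per condition. Cells were treated or not with CXCR4 inhibitors (1 μM), with or without CXCL12. After 7 days cells were counted and viability expressed relative to untreated control.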

[6] = target: T1, C-X-C chemokine receptor type 4; conditions: GBM2, 0.1 uM; remark: listed apart in the source
Mus musculus [7] = test: Toxicity in Hsd:ICR(CD-1) mouse assessed as mortality at 2 mg/kg, iv after 1 min; type: organism-based; set-up: dose 2 mg/kg, route intravenous; conditions: in vivo
In short: (§3)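 Single iv tail-vein injection in physiological saline (0.9% NaCl) to Hsd:ICR (CD-1) mice; groups of 4 (2 male, 2 female) at doses of 1, 2, 3, 3.5 and 4 mg/kg. Viability/mortality and clinical signs checked during first 30 min and at ~1, 2, 3, 5 h on day 1, then through days 2–15; 14-day observation; body weights recorded; necropsy of all animals.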

[8] = Cytotoxicity against human GBM1 assessed as cell viability after 7 days by trypan blue staining method relative to control; conditions: GBM1 cells, read-out: Activity
In short: as §2

[9] = (§4) Toxicity in iv dosed Hsd:ICR(CD-1) mouse measured up to 14 days; type: organism-based; conditions: Hsd:ICR(CD-1), in vivo
In short: as §3

Mus musculus [10] = test: as §4; type: organism-based; conditions: in vivo, 336 h
In short: as §3

[11] = (§5) Cytotoxicity against human MT4 cells expressing CXCR4 after 5 days by MTT assay; type: cell-based; conditions: MT4 cells expressing CXCR4
In short: (§6)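 MT-4 cells, infected or not with HIV-1, exposed to a range of compound concentrations and left to proliferate for 5 days. Viable cells were counted by MTT colorimetric read-out. EC50 comes from protection against virus-induced cytopathic effect and CC50 from viability of uninfected cells.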

CD44null [12] = test: Effect on human GBM1 cell differentiation assessed as increase in CD44null cells after 7 days by flow cytometric analysis; type: functional, cell-based
In short: as §1

[13] = target: T1, C-X-C chemokine receptor type 4; conditions: GBM2, 1 uM; remark: listed apart in the source
[14] = target: T1, C-X-C chemokine receptor type 4; test: Antagonist activity at human recombinant CXCR4 expressed in CHO cells assessed as inhibition of SDF1a-induced electrical impedance by dielectric spectroscopic analysis; type: functional, cell-based
In short: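 CHO cells expressing recombinant human CXCR4. Antagonist mode: SDF-1a stimulant at 1 nM. Cellular impedance was read by cellular dielectric spectroscopy after incubation at 28 °C. Reference antagonist MIP-II was included. IC50 and KB were derived from concentration–response curves.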

[15] = system: Human immunodeficiency virus 1; test: Antiviral activity against HIV1 infected in MT4 cells expressing CXCR4 assessed as inhibition of virus-induced cytopathic effect after 5 days; type: functional, organism-based
In short: as §6

hERG (KCNH2) = hERG (KCNH2) (Homo sapiens, UniProt Q12809); test: Inhibition of human ERG expressed in CHOK1 cells at 10 uM after 5 mins by whole-cell patch clamp assay; type: cell-based; conditions: CHO-K1 cells expressing human ERG
In short: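 hERG-expressing CHO-K1 cells were tested by automated whole-cell patch-clamp, measuring inhibition of tail current. Compound was applied cumulatively at 0.1, 1 and 10 μM, 5 min each at room temperature. E-4031 served as reference.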

GBM1 [16] = test: Effect on human GBM1 cell differentiation xenografted in NOD-SCID mouse assessed as decrease in tumor size incubated for 7 days prior to xenografting measured after 40 days by MRI scanning analysis relative to control; type: functional, cell-based
In short: (§7)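 GBM1 neurospheres were pretreated in culture for 7 days, then dissociated, counted and checked for viability by trypan blue. 100.000 live cells were stereotactically injected into the right corpus striatum of 9-week-old NOD-SCID mice. At 40 days, contrast MRI (gadolinium-DTPA 0.25 mmol/kg ip) covered the whole brain and tumor volume was quantified.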

GBM1 [17] = test: Effect on human GBM1 cell differentiation xenografted in NOD-SCID mouse assessed as decrease in tumor number incubated for 7 days prior to xenografting measured after 40 days by MRI scanning analysis relative to control; type: functional, cell-based
In short: as §7

MT4 = test: as §5; type: cell-based; conditions: mt4, 120 h, 120 h
In short: as §6

[18] = target: Voltage-gated inwardly rectifying potassium channel KCNH2 (Homo sapiens, UniProt Q12809); test: Inhibition of human ERG expressed in CHOK1 cells after 5 mins by whole-cell patch clamp assay; type: cell-based, CHO-K1
Mus musculus [19] = test: Toxicity in Hsd:ICR(CD-1) mouse assessed as mortality at 3 mg/kg, iv after 1 min; type: organism-based; set-up: dose 3 mg/kg, route intravenous; conditions: in vivo
In short: as §3

[20] = target: T1, C-X-C chemokine receptor type 4; conditions: GBM2, 0.1 uM; remark: listed apart in the source
[21] = target: T1, C-X-C chemokine receptor type 4; conditions: GBM2, 1 uM; remark: listed apart in the source
[22] = target: T1, C-X-C chemokine receptor type 4; conditions: GBM2, 1 uM; remark: listed apart in the source
[23] = target: T1, C-X-C chemokine receptor type 4; conditions: GBM2, 1 uM; remark: listed apart in the source
Mus musculus [24] = test: Toxicity in Hsd:ICR(CD-1) mouse assessed as mortality at 2.5 mg/kg, iv after 1 min; type: organism-based; set-up: dose 2.5 mg/kg, route intravenous; conditions: in vivo
[25] = Human immunodeficiency virus 1, MT4, 120 h

T1 sequence (P61073 whole entry): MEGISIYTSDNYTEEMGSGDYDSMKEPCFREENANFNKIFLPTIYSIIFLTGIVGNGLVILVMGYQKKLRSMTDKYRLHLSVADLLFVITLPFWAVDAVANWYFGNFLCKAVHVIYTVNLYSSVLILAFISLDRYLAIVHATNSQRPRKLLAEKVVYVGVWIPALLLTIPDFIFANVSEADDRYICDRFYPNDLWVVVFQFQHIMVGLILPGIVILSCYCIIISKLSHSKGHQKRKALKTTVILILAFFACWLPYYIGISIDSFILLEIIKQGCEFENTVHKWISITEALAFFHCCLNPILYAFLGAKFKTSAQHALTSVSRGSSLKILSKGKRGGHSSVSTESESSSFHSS
Voltage-gated inwardly rectifying potassium channel KCNH2, sequence (Q12809 whole entry): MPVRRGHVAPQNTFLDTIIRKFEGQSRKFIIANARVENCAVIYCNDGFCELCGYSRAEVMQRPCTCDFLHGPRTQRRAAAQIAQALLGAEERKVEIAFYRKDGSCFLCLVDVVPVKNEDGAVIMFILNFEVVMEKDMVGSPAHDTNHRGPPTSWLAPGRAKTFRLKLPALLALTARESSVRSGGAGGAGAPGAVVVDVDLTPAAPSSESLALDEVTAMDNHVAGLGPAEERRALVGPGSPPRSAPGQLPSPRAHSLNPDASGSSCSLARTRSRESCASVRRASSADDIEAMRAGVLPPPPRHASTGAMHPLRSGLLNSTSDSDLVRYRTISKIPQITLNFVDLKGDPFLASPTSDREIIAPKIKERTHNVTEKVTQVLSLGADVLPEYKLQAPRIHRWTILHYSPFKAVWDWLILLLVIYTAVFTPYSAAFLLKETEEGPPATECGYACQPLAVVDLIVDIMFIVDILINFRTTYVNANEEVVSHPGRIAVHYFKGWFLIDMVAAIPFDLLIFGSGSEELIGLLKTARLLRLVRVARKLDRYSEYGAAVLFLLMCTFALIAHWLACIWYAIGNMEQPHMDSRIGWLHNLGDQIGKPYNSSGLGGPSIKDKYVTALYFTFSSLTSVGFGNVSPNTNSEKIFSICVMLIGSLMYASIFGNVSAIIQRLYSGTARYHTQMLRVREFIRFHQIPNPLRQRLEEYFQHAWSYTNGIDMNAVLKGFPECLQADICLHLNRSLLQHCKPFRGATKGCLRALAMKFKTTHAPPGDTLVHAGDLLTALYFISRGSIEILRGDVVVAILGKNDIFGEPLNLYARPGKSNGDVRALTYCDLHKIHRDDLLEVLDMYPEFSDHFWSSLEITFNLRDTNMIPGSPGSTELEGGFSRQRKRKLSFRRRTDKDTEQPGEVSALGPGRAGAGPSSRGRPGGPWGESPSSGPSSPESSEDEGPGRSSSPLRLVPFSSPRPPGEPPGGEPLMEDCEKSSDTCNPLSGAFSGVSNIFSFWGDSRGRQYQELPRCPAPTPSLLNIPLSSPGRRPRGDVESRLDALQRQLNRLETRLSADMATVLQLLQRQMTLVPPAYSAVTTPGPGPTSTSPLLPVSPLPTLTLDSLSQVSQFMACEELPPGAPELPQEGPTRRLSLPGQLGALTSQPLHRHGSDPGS
hERG (KCNH2), sequence (Q12809 whole entry): as above

SMILES	inhibition [1]	Activity (CD44null [3])	inhibition [4]	viability at 168 h [5]	inhibition [6]	viability at 168 h [8]	MTD at 336 h [9]	MLC (Mus musculus [10])	CC50 at 120 h [11]	Activity (CD44null [12])	inhibition [13]	IC50 [14]	EC50 [15, 25]	also measured
C[C@H]1CCCCN1CCCNCc1ccc(CNCCCN2CCCC[C@@H]2C)cc1.Cl	inactive	Active	inactive	> 80%	inactive	> 80%	1.5 mg/kg	2 mg/kg	> 44000 nM	Active	inactive	1100 nM	137 nM	inhibition [2]: Active; Activity (Mus musculus [7]): Toxic; inhibition at 5 min, 10 µM (hERG (KCNH2)): < 25%
CC1CCCCN1CCCNCc1ccc(CNCCCN2CCCCC2C)cc1 (mixture of isomers; 11) [listing 1 of 2 here]	–	Active	–	–	–	–	–	–	–	Active	–	–	–	Activity (GBM1 [16]): Active; Activity (GBM1 [17]): Active
CC1CCCCN1CCCNCc1ccc(CNCCCN2CCCCC2C)cc1 (mixture of isomers; 1)	–	–	–	–	–	–	–	–	–	–	–	–	–	CC50 (MT4): > 25 µg/mL; EC50 ([15]; mt4): 19 nM
C[C@@H]1CCCCN1CCCNCc1ccc(CNCCCN2CCCC[C@H]2C)cc1 [listing 1 of 2 here]	inactive	Active	inactive	–	inactive	–	–	–	–	Active	inactive	–	–	–
CC1CCCCN1CCCNCc1ccc(CNCCCN2CCCCC2C)cc1 (mixture of isomers; 11) [listing 2 of 2 here]	–	–	–	–	–	–	–	–	–	–	–	–	–	CC50 (MT4; read-out: CC50): > 44000 nM; EC50 ([15]; mt4): 130 nM
C[C@@H]1CCCCN1CCCNCc1ccc(CNCCCN2CCCC[C@H]2C)cc1 [listing 2 of 2 here]	–	–	–	–	–	–	2 mg/kg	2.5 mg/kg	–	–	–	–	–	–
C[C@@H]1CCCCN1CCCNCc1ccc(CNCCCN2CCCC[C@@H]2C)cc1.Cl (mixture of isomers)	Active	Active	inactive	> 80%	inactive	> 80%	2.5 mg/kg	3 mg/kg	26000 nM	Active	Active	790 nM	139 nM	IC50 [18]: > 100000 nM; Activity (Mus musculus [19]): Toxic; inhibition [20]: inactive; inhibition [21]: Active; inhibition [22]: Active; inhibition [23]: inactive
C[C@@H]1CCCCN1CCCNCc1ccc(CNCCCN2CCCC[C@H]2C)cc1.Cl	–	–	–	> 80%	–	> 80%	–	–	> 44000 nM	–	–	350 nM	125 nM	IC50 [18]: > 100000 nM; Activity (Mus musculus [24]): Toxic
